What was measured:
HaCaT [1] = assay: Antiproliferative activity against human HaCaT cells assessed as dispersed cells after 48 hrs by phase-contrast microscopic analysis; assay type: functional, cell-based
In short: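 HaCaT keratinocytes (non-transformed human line) treated for 48 h, then dispersed cells counted by phase-contrast microscopy. Inhibition = (1 − test/control) × 100, from means of test (N = 3) versus control (N = 6–8). Significance by Student's t-test (P < 0.05). IC50 obtained by nonlinear regression.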

HaCaT [2] = assay: Cytotoxicity against human HaCaT cells assessed as LDH release at 2 uM after 4 hrs by UV method; assay type: functional
In short: (§1)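 HaCaT cells exposed to test compound for 4 h at 37 °C. Extracellular LDH activity measured by UV method with pyruvate and NADH and reported in mU/mL (N = 3, SD < 10%). Vehicle control was 0.2% DMSO in culture medium. Brij 35 with ultrasound served as positive control. Significance versus vehicle at P < 0.05.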

[3] = tested on: Radical scavenging activity; assay: Antioxidant activity assessed as DPPH free radical scavenging activity; assay type: functional
In short: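 Cell-free DPPH radical interaction: compound effect on DPPH absorbance read at 520 nm. Percent interaction = (1 − test absorbance/control absorbance) × 100, from mean of N = 3 versus control N = 8. EC50 is the concentration giving 50% decrease in DPPH absorbance. NDGA and α-tocopherol served as positive controls.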

HaCaT [4] = assay: Cytotoxicity against human HaCaT cells assessed as LDH release at 2 uM after 4 hrs by UV method relative to control; assay type: functional; in short: as §1

For COc1cc(O)c2c(=O)c3ccccc3n(C)c2c1, the IC50 (HaCaT [1]) was greater than 50 µM.

For CCn1c2ccccc2c(=O)c2c(O)cc(O)cc21, the IC50 (HaCaT [1]) was greater than 50 µM.

Cn1c2ccccc2c(=O)c2c(O)cc(O)cc21 gave an IC50 (HaCaT [1]) of 0.6 µM, an Activity (HaCaT [2]) of 74.3 mU/ml and an EC50 [3] greater than 500 µM.

Cn1c2ccccc2c(=O)c2c(O)cccc21 showed an IC50 (HaCaT [1]) greater than 50 µM.

In the case of COc1cccc2c1c(=O)c1ccccc1n2C, the IC50 (HaCaT [1]) is reported as greater than 50 µM.

For CCn1c2ccccc2c(=O)c2c(O)cccc21, the IC50 (HaCaT [1]) was greater than 50 µM.

Molecule CCCn1c2ccccc2c(=O)c2c(O)cccc21 has an IC50 (HaCaT [1]) greater than 50 µM.

With CCCn1c2ccccc2c(=O)c2c(O)cc(O)cc21 the IC50 (HaCaT [1]) was greater than 50 µM.

In the case of Cn1c2ccccc2c(=O)c2ccccc21, the IC50 (HaCaT [1]) is reported as 38.9 µM.

For Cc1cccc2c1c(=O)c1c(O)cc(O)cc1n2C, the IC50 (HaCaT [1]) was greater than 50 µM.

For COc1ccc(CCn2c3ccccc3c(=O)c3c(O)cccc32)cc1, the IC50 (HaCaT [1]) was 6.3 µM, the Activity (HaCaT [2]) was 74.6 mU/ml and the EC50 [3] was greater than 500 µM.

For COc1ccc(CCn2c3ccccc3c(=O)c3c(O)cccc32)cc1OC, the IC50 (HaCaT [1]) was 7 µM and the EC50 [3] was greater than 500 µM.

Work on COc1cc(CCn2c3ccccc3c(=O)c3c(O)cccc32)cc(OC)c1OC yielded an IC50 (HaCaT [1]) of 45.5 µM.

O=c1c2ccccc2n(CCCc2ccccc2)c2cccc(O)c12 gave an IC50 (HaCaT [1]) greater than 50 µM.

Molecule O=c1c2ccccc2n(CCCCc2ccccc2)c2cccc(O)c12 has an IC50 (HaCaT [1]) greater than 50 µM.

For CCOc1cc(O)c2c(=O)c3ccccc3n(CC)c2c1, the IC50 (HaCaT [1]) was greater than 50 µM.

O=c1c2ccccc2n(Cc2ccccc2)c2cc(O)cc(O)c12 showed an IC50 (HaCaT [1]) of 3.7 µM, an Activity (HaCaT [2]) of 76.8 mU/ml and an EC50 [3] greater than 500 µM.

With O=c1c2ccccc2n(Cc2ccccc2)c2cc(OCc3ccccc3)cc(O)c12 the IC50 (HaCaT [1]) was greater than 50 µM.

With O=c1c2ccccc2n(CCCc2ccccc2)c2cc(O)cc(O)c12 the IC50 (HaCaT [1]) was 40.5 µM.

In the case of COc1ccc(Cn2c3ccccc3c(=O)c3ccccc32)cc1OC, the IC50 (HaCaT [1]) is reported as greater than 50 µM and the EC50 [3] is reported as greater than 500 µM.

CC(=O)CC(=O)n1c2ccccc2c(=O)c2ccccc21 showed an IC50 (HaCaT [1]) of 27.8 µM.

For CC(=O)CC(=O)n1c2ccccc2c(=O)c2c(O)cccc21, the IC50 (HaCaT [1]) was 3.3 µM, the Activity (HaCaT [2]) was 74 mU/ml and the EC50 [3] was greater than 500 µM.

O=c1c2ccccc2n(Cc2ccccc2)c2cccc(O)c12 was tested, and the IC50 (HaCaT [1]) was 2.5 µM, the Activity (HaCaT [2]) was 74.9 mU/ml and the EC50 [3] was greater than 500 µM.

Molecule O=c1c2ccccc2n(Cc2ccccc2)c2cccc(OCc3ccccc3)c12 has an IC50 (HaCaT [1]) of 7.5 µM, an Activity (HaCaT [2]) of 72.1 mU/ml and an EC50 [3] greater than 500 µM.

Work on O=c1c2ccccc2n(Cc2ccccc2)c2ccc(Cc3ccccc3)c(O)c12 yielded an IC50 (HaCaT [1]) of 13 µM.

With O=c1c2ccccc2n(Cc2ccc([N+](=O)[O-])cc2)c2cccc(O)c12 the IC50 (HaCaT [1]) was 1.8 µM, the Activity (HaCaT [4]) was 86.7 mU/ml and the EC50 [3] was greater than 500 µM.

Work on O=c1c2ccccc2n(CCc2ccccc2)c2cccc(O)c12 yielded an IC50 (HaCaT [1]) of 41.5 µM.

O=c1c2ccccc2n(CCc2ccc(O)cc2)c2cccc(O)c12 showed an IC50 (HaCaT [1]) of 20.1 µM and an EC50 [3] greater than 500 µM.

In the case of O=c1c2ccccc2[nH]c2cc(O)cc(O)c12, the EC50 [3] is reported as greater than 500 µM.

O=c1c2ccccc2[nH]c2cccc(O)c12 gave an IC50 (HaCaT [1]) greater than 50 µM and an EC50 [3] greater than 500 µM.

Work on O=c1c2ccccc2n(Cc2ccccc2)c2ccccc12 yielded an IC50 (HaCaT [1]) greater than 50 µM.

O=c1c2ccccc2[nH]c2ccccc12 [ACRIDONE] gave an IC50 (HaCaT [1]) greater than 50 µM.

COc1cc2c(c3c1c(=O)c1ccccc1n3C)C=CC(C)(C)O2 [ACRONINE] gave an IC50 (HaCaT [1]) of 3.2 µM, an Activity (HaCaT [2]) of 70.4 mU/ml and an EC50 [3] greater than 500 µM.

O=C1c2c(O)cccc2Cc2cccc(O)c21 [ANTHRALIN] was tested, and the Activity (HaCaT [4]) was 122.8 mU/ml and the EC50 [3] was 16.7 µM.

From ChEMBL document CHEMBL1287655, “Structure-activity relationship studies of acridones as potential antipsoriatic agents. 2. Synthesis and antiproliferative activity of 10-substituted hydroxy-10H-acridin-9-ones against human keratinocyte growth” (Eur J Med Chem, 2010)
